# Source: PubChem BioAssay (The Scripps Research Institute Molecular Screening Center)
# This is a sample that favours compounds with a hit; in the whole collection about 4.7% have one here.
# AHR activator – human AHR activation; P35869; AHR-responsive luciferase reporter cells, luminescence; activation, % at 5 µM; 320,000 compounds, 2.5% hits; in the data active = activation above about 47%;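 also: 0% = vehicle wells and 100% = reference agonist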
# MC4R antag cAMP – antagonists of human melanocortin 4 receptor (MC4R); AID 540295; inhibition, % at 6.5 µM; 360,000 compounds, 0.48% hits; MC4R-expressing cells, MTII-stimulated cAMP, LANCE TR-FRET; P32245;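 active = inhibition above its plate's cutoff, the mean of tested wells on that plate plus 3 SD, cut at about 29% in these data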;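 also: 0% = Melanotan II alone and 100% = Melanotan II plus saturating MCL0020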
# Target sequence (P32245 whole entry, looked up): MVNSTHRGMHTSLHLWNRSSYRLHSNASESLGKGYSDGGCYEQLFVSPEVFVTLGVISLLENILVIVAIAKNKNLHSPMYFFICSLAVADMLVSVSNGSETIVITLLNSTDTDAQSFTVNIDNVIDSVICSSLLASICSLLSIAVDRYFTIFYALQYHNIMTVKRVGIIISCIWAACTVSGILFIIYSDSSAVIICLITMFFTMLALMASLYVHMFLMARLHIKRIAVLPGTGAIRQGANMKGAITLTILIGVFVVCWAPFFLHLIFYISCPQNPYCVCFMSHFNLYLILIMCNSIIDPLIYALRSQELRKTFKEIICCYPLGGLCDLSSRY
#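 System: U2OS cells stably expressing human melanocortin 4 receptor (MC4R). Reagent: Melanotan II challenge after compound preincubation. Doses: 6.5 µM. Times: 30-min compound, 1-h challenge, 1-h detection, room temperature. Measured by: TR-FRET with Eu-cAMP and labeled anti-cAMP, 671 nm. Replicates: singlicate.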
# m5-HT2A agonist – activates the mouse 5-HT2A serotonin receptor; P35363; AID 624169; CHO-K1 mHTR2A beta-arrestin complementation, luminescence; percent of 30 µM serotonin response; 360,000 compounds, 0.66% hits; activation, % at 7.6 µM;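 active = activation above a run cutoff, the mean activation of all tested compounds plus 3 SD, cut at about 14% in these data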;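 also: 0% = plate median of compound wells and 100% = 30 µM serotonin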
# GAA850 FXN act – increases GAA850 frataxin promoter reporter activity | HEK293 lucGAA850 FXN promoter luciferase reporter, 24 h; percent of 10 µM SAHA response | activation, % at 6 µM | 360,000 compounds, 0.56% hits | AID 540364;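 active = activation above the average of all compounds screened plus 3 SD, cutoff fixed separately per campaign, cut at about 7.5% in these data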;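 also: 0% = DMSO wells and 100% = 10 µM SAHA wells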
# MC4R barr agon – activates human MC4R beta-arrestin recruitment; 360,000 compounds, 0.98% hits; activation, % at 8.9 µM; U2OS MC4R beta-arrestin complementation, luminescence; percent of melanotan II response, DMSO zero; AID 540308; P32245;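 active = activation above a per-plate cutoff, the mean activation of sample wells on that plate plus 3 SD, cut at about 8% in these data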
# AHR act cf – human AHR activation, confirmation; shares compounds with AHR activator; human cells, AHR-responsive luciferase reporter, luminescence; activation, % at 9 µM; 2,300 compounds, 87% hits; in the data active = activation above about 49%;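 also: HepG2 hepatoma cells carrying a DRE-driven firefly luciferase reporter; 0% = vehicle wells and 100% = reference agonist wells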
# PXR act counter – counter-screen for AHR activators: human PXR activators; cell-based PXR reporter, luciferase luminescence; 2,300 compounds, 88% hits; AID 434939; shares compounds with AHR activator; activation, % at 11.6 µM; in the data active = activation above about 11%;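 also: human hepatoma DPX-2 cells expressing full-length human PXR; 0% = DMSO and 100% = reference agonist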
# Starred values were filed as active, the others as inactive; · = no result given.
SMILES,AHR activator,MC4R antag cAMP,m5-HT2A agonist,GAA850 FXN act,MC4R barr agon,AHR act cf,PXR act counter
Cc1cc(C)c2c(C)c(C(=O)NCc3ccncc3)oc2c1,83*,0,-4,1,0,73*,24*
CCOCCc1nnc(NC(=O)c2ccc(OC)c(OC)c2)s1,115*,13,0,1,0,81*,·
N#Cc1ccc(N)cc1OCCCN1CCCCC1,·,-4,-3,3,0,·,·
CON/C=C(\C=Nc1ccc(F)cc1)c1ncc(C(F)(F)F)cc1Cl,89*,4,1,2,3,94*,23*
COc1ccc(/C=N/Nc2nccnc2Cl)cc1,19,-5,-4,0,-1,·,·
COc1ccccc1-c1nnc(SCC(=O)Nc2ccc(N3CCOCC3)cc2)n1N,6,15,5,2,0,·,·
O=C(NNc1nc2ccccc2s1)c1ccccc1F,16,-8,-2,1,0,·,·
CC1(Cc2ccc(F)c(Cl)c2)C(=O)Nc2c(Cl)cccc21 (stereo not given),·,4,7,7,8,·,·
O=[N+]([O-])c1ccccc1-c1nc(-c2ccc(Br)o2)no1,112*,1,-5,6,-4,109*,47*
Cn1nc(NC(=O)C(F)(F)F)c2ncc(-c3ccc(Cl)cc3)nc21,134*,10,2,7,-1,131*,37*
S=C(Nc1ccc(Cl)cc1)c1nc2ccccc2s1,130*,-3,0,3,8.6*,112*,13*
Oc1ccccc1-c1cc(-c2ccccc2Cl)[nH]n1,96*,-1,-3,4,1,115*,18*
Cc1ccccc1C(=O)N(C)[C@H]1C[C@H]2c3[nH]c4ccccc4c3CCN2C(=O)[C@H]1[C@H](C)O,·,11,7,-1,0,·,·
C=CCNC(=O)c1cc(-c2ccncc2)nc2c(C)cc(C)cc12,81*,17,3,1,-3,65*,45*
O=[N+]([O-])c1cccn2cc(-c3ccc(Br)cc3)nc12,107*,-11,0,7,1,214*,17*
COC(=O)c1oc2ccc(Br)cc2c1NC(=O)CN1CCN(C)CC1,3,1,-4,1,-1,·,·
Cc1nc(SCC(=O)NCCc2ccccc2)n[nH]1,2,11,0,0,-1,·,·
Clc1ccc2nc3c4ccccc4cnn3c2c1,105*,10,3,8,-2,90*,4
Oc1ccc2ccccc2c1N=Nc1ccc(F)cc1,38,6,2,0,1,·,·
O=C(N/N=C/c1cccc([N+](=O)[O-])c1)c1c[nH]c2ccccc12,97*,6,-6,2,-1,140*,19*
COc1ccc(-c2nnc3n2CCCCC3)cc1OC,-2,7,-4,3,0,·,·
O=C(N/N=C/c1cn(Cc2ccccc2)c2ccccc12)c1cccnc1,86*,-6,-9,1,-3,-9,-3
NC(=O)c1c(NC(=O)c2cc3ccccc3o2)sc2c1CCC2,86*,11,-1,1,6,48*,7
CC1=Nc2nc(N3CCCCC3)c(C#N)c3c4c(nc(c23)N1)N(c1ccc(C(C)C)cc1)C(=O)C4,-2,8,-1,2,-3,·,·
N#C/C(=C\c1ccc(N2CCCCC2)o1)C(=O)Nc1cccc(Br)c1,100*,2,0,7,1,72*,13*
SMILES,AHR activator,MC4R antag cAMP,m5-HT2A agonist,GAA850 FXN act,MC4R barr agon,AHR act cf,PXR act counter
COC(=O)c1cc(C)[nH]c2c(C)cc3nc4ccccc4c3c12,95*,-4,-1,2,2,100*,156*
CCC(=O)N1c2ccc(S(=O)(=O)N3CCCCC3)cc2CC1C (stereo not given),2,0,-1,2,-2,·,·
CC(=O)Nc1ccc(NC(=O)c2c(C)nc3ccccn23)cc1,3,21,1,-1,-1,·,·
COc1ccc(NS(=O)(=O)c2ccc(C)c(C(=O)NCCCn3ccnc3)c2)cc1,·,15,1,-1,0,·,·
Cc1occc1C(=O)N/N=C/c1ccc(Br)s1,2,-4,-3,4,-1,·,·
COc1ccc(NC(=S)N2CCN(C(=O)c3ccco3)CC2)cc1,-3,0,2,-1,0,·,·
Cc1c(C(=O)N/N=C/C(C)C)[nH]c2c([N+](=O)[O-])cccc12,86*,-27,0,1,-1,39,10*
COc1ccc(S(=O)(=O)NC(C)C(=O)NCc2ccncc2)cc1C (stereo not given),1,19,-2,-1,0,·,·
CC(=O)c1ccc(N2CCN(S(=O)(=O)c3ccc4c(c3)NC(=O)CO4)CC2)cc1,14,7,-2,-1,1,·,·
CCn1cc(C(=O)NCc2ccc(C)o2)c2cc(OC)c(OC)cc2c1=O,6,6,2,1,-1,·,·
CCc1cccc(NC(=O)C2CCCN(c3cnccn3)C2)c1 (stereo not given),91*,6,-8,0,-3,58*,41*
CCOC(=O)c1c(C)n(C)c2ccc(OC(C)=O)cc12,25,-6,0,1,-1,·,·
COCC(=O)Nc1c(C(=O)Nc2ccc3c(c2)OCO3)oc2ccccc12,134*,1,-2,1,-1,100*,48*
CCCCNC(=S)Nc1cccc2cnccc12,89*,22,3,-1,0,61*,13*
CC(C)(C)c1cnnn1-c1ccc(/C=N/Nc2ccc([N+](=O)[O-])cc2)cc1,83*,3,1,4,0,55*,35*
COc1ccccc1Nc1nc(N)nc(-c2cc3ccccc3o2)n1,85*,5,3,1,1,21,46*
c1ccc(Nc2nc(-c3cccs3)cs2)nc1,117*,-8,-4,4,-2,155*,23*
Cc1oc2cc(OC(=O)c3ccco3)ccc2c(=O)c1-c1nc2ccccc2n1C,106*,0,4,-1,0,2,20*
CC(=O)Nc1nc(-c2ccc([N+](=O)[O-])cc2)cs1,-5,17,3,0,0,·,·
Cc1sc(NC(=O)C2=COCCO2)nc1-c1ccc(Br)cc1,99*,-9,-1,2,1,94*,34*
C[C@H](CO)N1C[C@H](C)[C@@H](CN(C)Cc2ccc3c(c2)OCO3)Oc2ccc(NC(=O)Cn3cnnn3)cc2C1=O,-1,5,2,3,0,·,·
